Assay results of several laboratories.
Each line is one published result; the experiments were not run side by side.
Target: Phosphatidylinositol 4-phosphate 3-kinase C2 domain-containing subunit beta (PIK3C2B, Homo sapiens, UniProt O00750)

| Structure (SMILES) | observed | technique | concentration | remaining binding [%] |
| --- | --- | --- | --- | --- |
| CN(CCCC(F)(F)F)c1nccc(-c2cnn3ncccc23)n1 | binding |  | 1 µM | 100 |
| O=C(NCCCN1CCOCC1)c1ccc(Nc2ncc(Cl)c(-c3ccc(Cl)s3)n2)cc1 | binding | competition with immobilised ligand | 1 µM | 100 |
| Cc1nc(NC(=O)N2CCC[C@H]2C(N)=O)sc1-c1ccnc(C(C)(C)C(F)(F)F)c1 | binding | competition with immobilised ligand | 10 µM | 4 |
| COc1cnc(Nc2cccc(S(N)(=O)=O)c2)nc1N1CCN(c2ccccc2)CC1 | binding | competition with immobilised ligand | 1 µM | 100 |
| FC(F)(F)Oc1cccc(-c2cnc3ccc(-c4ccncc4)nn23)c1 | cell-free assay | competition with immobilised ligand | 5 µM | 54 |
| O=S(=O)(NC1CCC(c2cc(F)ccc2F)(S(=O)(=O)c2ccc(Cl)cc2)CC1)C(F)(F)F (stereo not drawn) | cell-free assay | competition with immobilised ligand | 1 µM | 100 |
| c1cnn2ncc(-c3ccnc(N4CCC45COC5)n3)c2c1 | binding |  | 1 µM | 82 |
| COc1cnc(Nc2cccc(S(N)(=O)=O)c2)nc1N1CCN(c2ccccc2)C(=O)C1 | binding | competition with immobilised ligand | 1 µM | 97 |
| O=C(c1ccc(Nc2nccc(-c3cc4ccccc4s3)n2)cc1)N1CCC(N2CCCC2)CC1 | binding | competition with immobilised ligand | 1 µM | 99 |
| C[C@@H]1CN(c2cc(-c3nn(C)c4ccc(OC5(C)CC5)cc34)ncn2)C[C@H](C)O1 | cell-free assay | competition with immobilised ligand | 1 µM | 70 |
| O=C(c1ccc(Nc2ncc(Cl)c(-c3cc4ccccc4s3)n2)cc1)N1CCC(N2CCCC2)CC1 | binding | competition with immobilised ligand | 1 µM | 100 |
| C[C@@H](c1ccc(-n2cnc3c(N)ncnc32)cc1)N1CCc2nn(C)c(Cc3ccccc3)c2C1=O | binding | competition with immobilised ligand | 0.1 µM | 87 |
| N[C@H]1CCN(c2nccc(-c3cnn4ncccc34)n2)C1 | binding |  | 1 µM | 100 |
| Cc1nccc(COC(=O)N2C[C@@H]3[C@@H](CNC(=O)c4ccc5[nH]nnc5c4)[C@@H]3C2)n1 | cell-free assay | competition with immobilised ligand | 1 µM | 97 |
| O=C(NCC1CCOCC1)c1n[nH]cc1NC(=O)c1c(F)cccc1F | binding | competition with immobilised ligand | 1 µM | 100 |
| CN(c1ccnc(CNc2nc(Nc3ccc4c(c3)CC(=O)N4)ncc2C(F)(F)F)n1)S(C)(=O)=O | cell-free assay | competition with immobilised ligand | 1 µM | 79 |
| N#Cc1ccccc1CSc1nnc2c(n1)[nH]c1ccccc12 | binding | competition with immobilised ligand | 10 µM | 95 |
| C[C@H](c1ccnc(Nc2nc3ccc(-c4cc(N(C)C)ncn4)cc3[nH]2)c1)N1CCN(C(=O)CC(F)(F)F)CC1 | cell-free assay | competition with immobilised ligand | 0.1 µM | 97 |
| Cc1cnn2ncc(-c3ccnc(N(C)C)n3)c2c1 | binding |  | 1 µM | 100 |
| Nc1cnc(N2CCc3cc(S(=O)(=O)Nc4c(F)cc(Cl)cc4F)cc(N4CCCC4=O)c32)nc1 | cell-free assay | competition with immobilised ligand | 1 µM | 83 |
| CN(C)c1nccc(-c2cnn3ncccc23)n1 | binding |  | 1 µM | 100 |
| COc1ncc2cc3ccccc3nc2c1C#N | cell-free assay | competition with immobilised ligand | 5 µM | 100 |
| C[C@@H](c1cccc(C#N)c1)n1cc(Cl)cc(C(N)=O)c1=N | cell-free assay | competition with immobilised ligand | 1 µM | 96 |
| CN(c1nccc(-c2cnn3ncccc23)n1)C1CC1 | binding |  | 1 µM | 100 |
